Laboratory results published in PMC11931566 (RSC Medicinal Chemistry, 2025).
Read-outs that look alike come from different tables or passages of the source.

Assays:
[1] = tested on: five breast cancer cell lines; assay: GI50 evaluation, breast cancer cell lines; type: cell-based, human; conditions: for GI50: Homo sapiens, read-out: calculated average GI50, breast cancer
Method in brief: (§1)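 GI50 determined per human cancer cell line, grouped by tumour type, with a 3 μM cut-off applied. Per-panel average GI50 and range were calculated. Fold change was taken as the ratio of the average GI50 to that of a reference antitumor ether lipid.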

eight renal cancer cells = assay: GI50 evaluation, renal cancer cells; type: cell-based, human; conditions: for GI50: Homo sapiens
Method in brief: as §1

[2] = tested on: non-small cell lung cancer cell lines; assay: Cell growth inhibition, panel of nine NSCLC cell lines; type: cell-based, human
Method in brief: as §1

[3] = tested on: two prostate cancer cell lines; assay: GI50 evaluation, prostate cancer cell lines; type: cell-based, human; conditions: for GI50: Homo sapiens, read-out: calculated average GI50, prostate cancer
Method in brief: as §1

COLO205 = assay: GI50 evaluation, COLO205 colon cancer; type: cell-based; conditions: Homo sapiens, COLO 205, read-out: GI50, COLO205
Method in brief: as §1

HCC2998 = assay: GI50 evaluation, HCC2998 colon cancer; type: cell-based; conditions: Homo sapiens, HCC 2998, read-out: GI50, HCC2998
Method in brief: as §1

[4] = tested on: ovarian cancer cell lines; assay: GI50 evaluation, ovarian cancer cell lines; type: cell-based, human; conditions: for GI50: Homo sapiens
Method in brief: as §1

[5] = tested on: seven colon cancer cell lines; assay: GI50 evaluation, colon cancer cell lines; type: cell-based, human; conditions: for GI50: Homo sapiens
Method in brief: as §1

nine melanoma cell lines = assay: GI50 evaluation, melanoma cell lines; type: cell-based, human; conditions: for GI50: Homo sapiens
Method in brief: as §1

[6] = tested on: six CNS cancer cell lines; assay: GI50 evaluation, CNS cancer cell lines; type: cell-based, human; conditions: for GI50: Homo sapiens
Method in brief: as §1

[7] = tested on: four leukemic cancer cells; assay: GI50 evaluation, leukemic cancer cells; type: cell-based, human; conditions: from average GI50
Method in brief: as §1

ACHN = assay: GI50 evaluation, ACHN renal cancer; type: cell-based, human; conditions: cut-off value of 3 μM
Method in brief: as §1

UO31 = assay: GI50 evaluation, UO31 renal cancer; type: cell-based, human; conditions: cut-off value of 3 μM
Method in brief: as §1

HCT15 = assay: GI50 evaluation, HCT15 colon adenocarcinoma; type: cell-based, human; conditions: cut-off value of 3 μM
Method in brief: as §1

58 cancer cell lines = assay: Spectrum of anticancer activity, 58 cancer cell lines; type: cell-based, human; conditions: 10 μM
Method in brief: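 Spectrum screen over 58 human cancer cell lines covering leukemia, CNS, prostate, breast, lung and other tumour types, run in the NCI-60 screen at the National Cancer Institute. % growth inhibition per line; counts of lines above 50% and above 100% inhibition, plus mean growth inhibition across the 58 lines.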

CDK6 = assay: Western blot in A549 cells, CDK6; type: cell-based, human; conditions: 24 h
CDK7 = assay: Western blot in A549 cells, CDK7; type: cell-based, human; conditions: western blot (Fig. S1)
H322M = assay: Cell growth inhibition; type: cell-based; conditions: Homo sapiens, NCI-H322M, read-out: % growth inhibition, H322M
Method in brief: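 Single-dose screen of non-small cell lung cancer lines (adenocarcinoma, metastatic adenocarcinoma, large cell and squamous carcinoma) with test compound at 10 μM. Read-out is % growth inhibition per cell line. Run as part of the NCI-60 human tumour cell line screen at the National Cancer Institute.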

caspase 8 = assay: Western blot in A549 cells, caspase 8; type: cell-based, human; conditions: 24 h
PARP = assay: Western blot in A549 cells, PARP and cleaved PARP; type: cell-based, human; conditions: 24 h
A549 cells [8] = assay: Cell cycle distribution analysis; type: cell-based, human; conditions: 24 h, different concentrations
Method in brief: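 A549 lung cancer cells were treated with several concentrations of test compound, stained with propidium iodide for DNA content, and analysed by flow cytometry. Fractions in G0/G1, S and G2/M phases were quantified.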

A549 cells [9] = assay: Annexin V-FITC/PI double staining analysis; type: cell-based, human; conditions: 48 h, different concentrations
Method in brief: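 A549 cells were treated with several concentrations of test compound, stained with annexin-V and propidium iodide, and analysed by FACS. Live, early apoptotic, late apoptotic and necrotic populations were quantified as percentages.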

CDK8 = assay: Western blot in A549 cells, CDK8; type: cell-based, human; conditions: western blot (Fig. S1)
CDK1 = assay: Western blot in A549 cells, CDK1; type: cell-based, human; conditions: western blot (Fig. S1)
[10] = tested on: normal human foetal lung fibroblast MRC-5 cell line; assay: Selectivity against normal cells, MRC-5; type: cell-based; conditions: lung cancer cells rather than normal lung cells (MRC-5)
[11] = Selectivity against normal cells, MRC-5; type: cell-based, human; conditions: human, MRC-5 normal foetal lung fibroblast cells
BAX = assay: Western blot in A549 cells, BAX; type: cell-based, human; conditions: 24 h
cyclin D1 = assay: Western blot in A549 cells, cyclin D1; type: cell-based, human; conditions: 24 h
phospho-Rb (p-Rb) = assay: Western blot in A549 cells, phospho-Rb; type: cell-based, human; conditions: 24 h
CDK2 = assay: Western blot in A549 cells, CDK2; type: cell-based, human; conditions: 24 h
CDK4 = assay: Western blot in A549 cells, CDK4; type: cell-based, human; conditions: 24 h
[12] = read-out: GI50 range, renal cancer
[13] = read-out: calculated average GI50, renal cancer
[14] = Homo sapiens, read-out: GI50 range, non-small cell lung cancer
[15] = Homo sapiens, read-out: calculated average GI50, non-small cell lung cancer
[16] = read-out: GI50 range, ovarian cancer
[17] = read-out: calculated average GI50, ovarian cancer
[18] = read-out: GI50 range, colon cancer
[19] = read-out: calculated average GI50, colon cancer
[20] = read-out: calculated average GI50, melanoma
[21] = read-out: GI50 range, CNS cancer
[22] = read-out: calculated average GI50, CNS cancer

CCCCCCCCCCCCCCCCCCOCC(COP(=O)([O-])OCC[N+](C)(C)C)OC (centres unmarked) [edelfosine, reference compound]
GI50 [1]: > 67200 nM | GI50 (eight renal cancer cells; [12]): 12100 to 72800 nM | GI50 (eight renal cancer cells; [13]): 25000 nM | GI50 [2, 14]: 7050 to 46800 nM | GI50 [2, 15]: 25200 nM | GI50 [3]: > 53600 nM | GI50 (COLO205): 2650 nM | GI50 (HCC2998): 2380 nM | GI50 [4, 16]: 6670 to 42300 nM | GI50 [4, 17]: 25200 nM | GI50 [5, 18]: 2380 to 14700 nM | GI50 [5, 19]: 7800 nM | GI50 (nine melanoma cell lines; read-out: GI50 range, melanoma): 15400 to 98400 nM | GI50 (nine melanoma cell lines; [20]): 38700 nM | GI50 [6, 21]: 8750 to 58500 nM | GI50 [6, 22]: 21400 nM

CCCCCCCCCCCCCCCCCCOc1ccccc1CC(=O)OCC[N+](CC)(CC)CC.[I-] [Compound 8]
GI50 [1]: 1430 nM | fold increase compared to the potency of edelfosine, breast cancer ([1]; from average GI50): ~47 fold | GI50 [2, 14]: 1100 to 4030 nM | GI50 [2, 15]: 1800 nM | average fold increase compared to the potency of edelfosine, leukemia [7]: 13 fold | GI50 relative to cut-off, ACHN (ACHN): more than the applied cut-off value | GI50 relative to cut-off, UO31 (UO31): more than the applied cut-off value | GI50 [4, 16]: 920 to 7580 nM | GI50 [4, 17]: 2670 nM | GI50 relative to cut-off, HCT15 (HCT15): outside the applied cut-off window | GI50 [5, 18]: 1040 to 4390 nM | GI50 [5, 19]: 1880 nM | GI50 (nine melanoma cell lines; read-out: GI50 range, melanoma): 880 to 1900 nM | GI50 (nine melanoma cell lines; [20]): 1330 nM | average fold increase compared to the potency of edelfosine, melanoma (nine melanoma cell lines; from average GI50): 29 fold | GI50 [6, 21]: 970 to 1620 nM | GI50 [6, 22]: 1350 nM | fold increase compared to the potency of edelfosine, CNS cancer ([6]; from average GI50): more than 15 fold | number of cell lines out of 58 inhibited by more than 50% (58 cancer cell lines): 49 | number of cell lines out of 58 inhibited by more than 100% (58 cancer cell lines): 10

CCCCCCCCCCCCCCCCCCOc1ccccc1CC(=O)OCC[N+](C)(C)C.[I-] [Compound 6]
CDK6 protein level (CDK6): dose-dependent inhibition | CDK7 protein level (CDK7): no dose-dependent inhibition | inhibition at 10 µM (H322M): 33.5% | GI50 (eight renal cancer cells; [12]): 490 to 1750 nM | GI50 (eight renal cancer cells; [13]): 1350 nM | average fold increase compared to the potency of edelfosine, renal cancer (eight renal cancer cells; from average GI50): 18.5 fold | inhibition at 10 µM ([2]; Homo sapiens, read-out: % growth inhibition (range) against H460, A549, HOP62, HOP92, and H522 cell lines, 10 µM): 88.5 to 114% | GI50 [2, 14]: 1250 to 2170 nM | GI50 [2, 15]: 1620 nM | average fold increase compared to the potency of edelfosine, NSCLC ([2]; from average GI50): 15.5 fold | GI50 [3]: 1600 nM | fold increase compared to the potency of edelfosine, prostate cancer ([3]; from average GI50): 33.5 fold | caspase 8 cleavage (caspase 8): cleavage of caspase 8 | PARP cleavage (PARP): dose-dependent PARP cleavage | counts of cells in G0/G1 phase (A549 cells [8]): increased dose-dependently | counts of cells in the S and G2/M phases (A549 cells [8]): decreased in a dose-dependent pattern | apoptosis induction (early apoptosis population) (A549 cells [9]): increase in the portion of cells that entered the early apoptosis state | necrosis (A549 cells [9]): no significant necrosis | CDK8 protein level (CDK8): no dose-dependent inhibition | CDK1 protein level (CDK1): no dose-dependent inhibition | selectivity index, average [10]: 10.31 | selectivity index, range [10]: 7.70–13.36 | GI50 [11]: 16700 nM | BAX level (BAX): dose-dependent upregulation of BAX | cyclin D1 protein level (cyclin D1): dose-dependent inhibition | formation of phospho-Rb (p-Rb) (phospho-Rb (p-Rb)): inhibited dose-dependently | CDK2 protein level (CDK2): dose-dependent inhibition | GI50 [4, 16]: 650 to 9840 nM | GI50 [4, 17]: 2640 nM | fold increase compared to the potency of edelfosine, ovarian cancer ([4]; from average GI50): 9.5 fold | CDK4 protein level (CDK4): dose-dependent inhibition | GI50 [5, 18]: 1590 to 2960 nM | GI50 [5, 19]: 1910 nM | average fold increase compared to the potency of edelfosine, colon cancer ([5]; from average GI50): 4 fold | GI50 (nine melanoma cell lines; read-out: GI50 range, melanoma): 1570 to 2340 nM | GI50 (nine melanoma cell lines; [20]): 1730 nM | GI50 [6, 21]: 1230 to 2030 nM | GI50 [6, 22]: 1590 nM | number of cell lines out of 58 inhibited by more than 50% (58 cancer cell lines): 50 | number of cell lines out of 58 inhibited by more than 100% (58 cancer cell lines): 9

CCCCCCCCCCCCCCCCCCOc1ccccc1CC(=O)OCC[N+]1(C)CCCC1.[I-] [Compound 9]
GI50 [2, 14]: 1220 to 8220 nM | GI50 [2, 15]: 2670 nM | GI50 relative to cut-off, ACHN (ACHN): more than the applied cut-off value | GI50 relative to cut-off, UO31 (UO31): more than the applied cut-off value | GI50 [4, 16]: 1520 to 18900 nM | GI50 [4, 17]: 6300 nM | GI50 relative to cut-off, HCT15 (HCT15): outside the applied cut-off window | GI50 [5, 19]: 2170 nM | GI50 (nine melanoma cell lines; read-out: GI50 range, melanoma): 1630 to 2820 nM | GI50 (nine melanoma cell lines; [20]): 2070 nM | GI50 [6, 21]: 1260 to 2830 nM | GI50 [6, 22]: 1820 nM | number of cell lines out of 58 inhibited by more than 50% (58 cancer cell lines): 43 | number of cell lines out of 58 inhibited by more than 100% (58 cancer cell lines): 3

CCCCCCCCCCCCCCCCCCOc1ccccc1CC(=O)OCC[N+]1(C)CCCCC1.[I-] [Compound 10]
GI50 [2, 14]: 1320 to 5780 nM | GI50 [2, 15]: 2350 nM | GI50 relative to cut-off, ACHN (ACHN): more than the applied cut-off value | GI50 relative to cut-off, UO31 (UO31): more than the applied cut-off value | GI50 [4, 16]: 1540 to 18200 nM | GI50 [4, 17]: 6280 nM | GI50 relative to cut-off, HCT15 (HCT15): outside the applied cut-off window | GI50 [5, 19]: 2160 nM | GI50 (nine melanoma cell lines; read-out: GI50 range, melanoma): 1700 to 2790 nM | GI50 (nine melanoma cell lines; [20]): 2070 nM | GI50 [6, 21]: 1390 to 2930 nM | GI50 [6, 22]: 1920 nM | number of cell lines out of 58 inhibited by more than 50% (58 cancer cell lines): 31 | number of cell lines out of 58 inhibited by more than 100% (58 cancer cell lines): 6
